Measurements pooled from the literature.

SMILES	target or system	assay	system	conditions	measurement	result
C[C@]1(c2nc3c(C(N)=O)cccc3[nH]2)CCCN1			male rhesus monkey, plasma	oral, 5 mg/kg, single dose	Vd/F	38 L/kg
Cc1cccc(C(=O)n2nc(Cl)c(=O)c3ccccc32)c1		chemical stability	aqueous buffer	pH 7.3	half-life	0.642 h
O=C(Cn1cnc2ccccc21)NN=Cc1ccc(O)c(O)c1	SH-SY5Y	cell growth or viability, MTT		24 h	IC50	105 µM
Cc1cccc(C(=O)n2ncc(=O)c3ccccc32)c1		chemical stability	aqueous buffer	pH 7.3	half-life	1.9 h
COC(=O)C1CCN(C(=O)c2ccc(N(CCO)Cc3cnc4nc(N)nc(N)c4n3)cc2)CC1	Cytochrome P450 2C9 (CYP2C9, Homo sapiens, UniProt P11712)	enzyme activity, inhibitor, luciferase		10 µM	inhibition	-6.99%
O=C(N1CCC(CNS(=O)(=O)c2ccc(Cl)cc2)CC1)n1cncn1		chemical stability, HPLC	aqueous buffer	167 µM, pH 7.4	half-life	0.993 h
COc1cccc(CNC(=O)C(C)Oc2ccc(Cl)cc2Cl)c1 (stereo not drawn)	CHO	cell growth or viability, LDH			CC50	> 100 µM
O=C(ON1C(=O)CCC1=O)N1CCC(CNS(=O)(=O)c2ccc(Cl)cc2)CC1		chemical stability, HPLC	aqueous buffer	167 µM, pH 7.4	half-life	1.21 h
CC[C@H](C)[C@@H]1NC(=O)[C@@](C)(NC(=O)[C@H](CCCNC(=N)N)NC(=O)[C@H](CC(C)C)NC(=O)[C@@H](NC(=O)[C@H](CCC(N)=O)NC(=O)[C@H](CC(C)C)NC(C)=O)[C@@H](C)O)CCCC=CCCC[C@@](C)(C(=O)N[C@@H](CC(C)C)C(=O)N[C@@H](Cc2ccc3ccccc3c2)C(N)=O)NC(=O)[C@H](CCCNC(=N)N)NC(=O)[C@H](CCC(N)=O)NC1=O			male BALB/c mouse, plasma	intravenous, 10 mg/kg	AUC(0-t)	233 µg·h/mL
